From ChEMBL document CHEMBL5247578, “Effective synthesis of benzimidazoles-imidazo[1,2-a]pyrazine conjugates: A comparative study of mono-and bis-benzimidazoles for antitumor activity” (Eur J Med Chem, 2019)

Assays:
[1] = tested on: HCT-15; assay: Antiproliferative activity against human HCT-15 cells assessed as cell growth inhibition at 10 uM incubated for 48 hrs by sulforhodamine B assay relative to control; assay type: functional
Summary of the method: (§1)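 NCI-60 one-dose prescreen at 10^-5 M. Cells grown in RPMI 1640 with 5% FBS and 2 mM glutamine, preincubated 24 h, then exposed 48 h at 37 °C. Adherent lines TCA-fixed, SRB-stained, A515 read. Growth percent relative to time-zero and control; negative values mean cell kill.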

[2] = tested on: Malme-3M; assay: Antiproliferative activity against human Malme-3M cells assessed as cell growth inhibition at 10 uM incubated for 48 hrs by sulforhodamine B assay relative to control; assay type: functional
Summary of the method: (§2)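 NCI-60 single-dose screen at 10^-5 M. Cells grown in RPMI 1640 with 5% FBS and 2 mM L-glutamine, plated at 5,000–40,000 cells/well, and preincubated 24 h. Drug (DMSO stock) added and incubated 48 h at 37 °C, 5% CO2. Adherent cells fixed with cold TCA, stained with 0.4% SRB in 1% acetic acid, dye solubilized in 10 mM trizma base, A515 read. Percent growth taken against time-zero and untreated control.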

[3] = tested on: SK-MEL-2; assay: Antiproliferative activity against human SK-MEL-2 cells assessed as cell growth inhibition at 10 uM incubated for 48 hrs by sulforhodamine B assay relative to control; assay type: functional; summary of the method: as §2
[4] = tested on: HT-29; assay: Antiproliferative activity against human HT-29 cells assessed as cell growth inhibition at 10 uM incubated for 48 hrs by sulforhodamine B assay relative to control; assay type: functional; summary of the method: as §2
[5] = tested on: SN12C; assay: Antiproliferative activity against human SN12C cells assessed as cell growth inhibition at 10 uM incubated for 48 hrs by sulforhodamine B assay relative to control; assay type: functional; summary of the method: as §2
[6] = tested on: HOP-92; assay: Antiproliferative activity against human HOP-92 cells assessed as cell growth inhibition at 10 uM incubated for 48 hrs by sulforhodamine B assay relative to control; assay type: functional; summary of the method: as §1
[7] = tested on: ACHN; assay: Antiproliferative activity against human ACHN cells assessed as cell growth inhibition at 10 uM incubated for 48 hrs by sulforhodamine B assay relative to control; assay type: functional
Summary of the method: (§3)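 Single-dose NCI-60 prescreen at 10^-5 M. Cells in RPMI 1640 with 5% FBS and 2 mM L-glutamine, seeded 5,000–40,000 cells/well with 24 h preincubation, then drug exposure for 48 h at 37 °C under 5% CO2. Growth read by SRB staining of TCA-fixed cells at 515 nm against time-zero and untreated controls. Negative growth values denote cell kill.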

[8] = tested on: Hs-578T; assay: Antiproliferative activity against human Hs-578T cells assessed as cell growth inhibition at 10 uM incubated for 48 hrs by sulforhodamine B assay relative to control; assay type: functional; summary of the method: as §2
[9] = tested on: IGROV-1; assay: Antiproliferative activity against human IGROV-1 cells assessed as cell growth inhibition at 10 uM incubated for 48 hrs by sulforhodamine B assay relative to control; assay type: functional; summary of the method: as §2
[10] = tested on: UO-31; assay: Antiproliferative activity against human UO-31 cells assessed as cell growth inhibition at 10 uM incubated for 48 hrs by sulforhodamine B assay relative to control; assay type: functional; summary of the method: as §2
[11] = tested on: KM12; assay: Antiproliferative activity against human KM12 cells assessed as cell growth inhibition at 10 uM incubated for 48 hrs by sulforhodamine B assay relative to control; assay type: functional; summary of the method: as §2
[12] = tested on: SK-MEL-5; assay: Antiproliferative activity against human SK-MEL-5 cells assessed as cell growth inhibition at 10 uM incubated for 48 hrs by sulforhodamine B assay relative to control; assay type: functional; summary of the method: as §2
[13] = tested on: HL-60; assay: Antiproliferative activity against human HL-60 cells assessed as cell growth inhibition at 10 uM incubated for 48 hrs by sulforhodamine B assay relative to control; assay type: functional; summary of the method: as §1
[14] = tested on: MDA-MB-468; assay: Antiproliferative activity against human MDA-MB-468 cells assessed as cell growth inhibition at 10 uM incubated for 48 hrs by sulforhodamine B assay relative to control; assay type: functional; summary of the method: as §2
[15] = tested on: HOP-62; assay: Antiproliferative activity against human HOP-62 cells assessed as cell growth inhibition at 10 uM incubated for 48 hrs by sulforhodamine B assay relative to control; assay type: functional; summary of the method: as §1
[16] = tested on: M14; assay: Antiproliferative activity against human M14 cells assessed as cell growth inhibition at 10 uM incubated for 48 hrs by sulforhodamine B assay relative to control; assay type: functional; summary of the method: as §2
[17] = tested on: NCI/ADR-RES; assay: Antiproliferative activity against human NCI/ADR-RES cells assessed as cell growth inhibition at 10 uM incubated for 48 hrs by sulforhodamine B assay relative to control; assay type: functional; summary of the method: as §2
[18] = tested on: NCI-H522; assay: Antiproliferative activity against human NCI-H522 cells assessed as cell growth inhibition at 10 uM incubated for 48 hrs by sulforhodamine B assay relative to control; assay type: functional; summary of the method: as §2
[19] = tested on: SNB-19; assay: Antiproliferative activity against human SNB-19 cells assessed as cell growth inhibition at 10 uM incubated for 48 hrs by sulforhodamine B assay relative to control; assay type: functional; summary of the method: as §2
[20] = tested on: U-251; assay: Antiproliferative activity against human U-251 cells assessed as cell growth inhibition at 10 uM incubated for 48 hrs by sulforhodamine B assay relative to control; assay type: functional; summary of the method: as §2
[21] = tested on: UACC-62; assay: Antiproliferative activity against human UACC-62 cells assessed as cell growth inhibition at 10 uM incubated for 48 hrs by sulforhodamine B assay relative to control; assay type: functional; summary of the method: as §2
[22] = tested on: LOX IMVI; assay: Antiproliferative activity against human LOX IMVI cells assessed as cell growth inhibition at 10 uM incubated for 48 hrs by sulforhodamine B assay relative to control; assay type: functional; summary of the method: as §2
[23] = tested on: CCRF-CEM; assay: Antiproliferative activity against human CCRF-CEM cells assessed as cell growth inhibition at 10 uM incubated for 48 hrs by sulforhodamine B assay relative to control; assay type: functional; summary of the method: as §3
[24] = tested on: SF-268; assay: Antiproliferative activity against human SF-268 cells assessed as cell growth inhibition at 10 uM incubated for 48 hrs by sulforhodamine B assay relative to control; assay type: functional; summary of the method: as §2
[25] = tested on: SF-539; assay: Antiproliferative activity against human SF-539 cells assessed as cell growth inhibition at 10 uM incubated for 48 hrs by sulforhodamine B assay relative to control; assay type: functional; summary of the method: as §2
[26] = tested on: SR; assay: Antiproliferative activity against human SR cells assessed as cell growth inhibition at 10 uM incubated for 48 hrs by sulforhodamine B assay relative to control; assay type: functional; summary of the method: as §2
[27] = tested on: BT-549; assay: Antiproliferative activity against human BT-549 cells assessed as cell growth inhibition at 10 uM incubated for 48 hrs by sulforhodamine B assay relative to control; assay type: functional; summary of the method: as §3
[28] = tested on: NCI-H460; assay: Antiproliferative activity against human NCI-H460 cells assessed as cell growth inhibition at 10 uM incubated for 48 hrs by sulforhodamine B assay relative to control; assay type: functional; summary of the method: as §2
[29] = tested on: MCF7; assay: Antiproliferative activity against human MCF7 cells assessed as cell growth inhibition at 10 uM incubated for 48 hrs by sulforhodamine B assay relative to control; assay type: functional; summary of the method: as §2
[30] = tested on: MDA-MB-231; assay: Antiproliferative activity against human MDA-MB-231 cells assessed as cell growth inhibition at 10 uM incubated for 48 hrs by sulforhodamine B assay relative to control; assay type: functional; summary of the method: as §2
[31] = tested on: RPMI-8226; assay: Antiproliferative activity against human RPMI-8226 cells assessed as cell growth inhibition at 10 uM incubated for 48 hrs by sulforhodamine B assay relative to control; assay type: functional; summary of the method: as §2
[32] = tested on: T47D; assay: Antiproliferative activity against human T47D cells assessed as cell growth inhibition at 10 uM incubated for 48 hrs by sulforhodamine B assay relative to control; assay type: functional; summary of the method: as §2
[33] = tested on: NCI-H322M; assay: Antiproliferative activity against human NCI-H322M cells assessed as cell growth inhibition at 10 uM incubated for 48 hrs by sulforhodamine B assay relative to control; assay type: functional; summary of the method: as §2
[34] = tested on: HCT-116; assay: Antiproliferative activity against human HCT-116 cells assessed as cell growth inhibition at 10 uM incubated for 48 hrs by sulforhodamine B assay relative to control; assay type: functional; summary of the method: as §1
[35] = tested on: MDA-MB-435; assay: Antiproliferative activity against human MDA-MB-435 cells assessed as cell growth inhibition at 10 uM incubated for 48 hrs by sulforhodamine B assay relative to control; assay type: functional; summary of the method: as §2
[36] = tested on: OVCAR-8; assay: Antiproliferative activity against human OVCAR-8 cells assessed as cell growth inhibition at 10 uM incubated for 48 hrs by sulforhodamine B assay relative to control; assay type: functional; summary of the method: as §2
[37] = tested on: K562; assay: Antiproliferative activity against human K562 cells assessed as cell growth inhibition at 10 uM incubated for 48 hrs by sulforhodamine B assay relative to control; assay type: functional; summary of the method: as §2
[38] = tested on: MOLT-4; assay: Antiproliferative activity against human MOLT-4 cells assessed as cell growth inhibition at 10 uM incubated for 48 hrs by sulforhodamine B assay relative to control; assay type: functional; summary of the method: as §2
[39] = tested on: PC-3; assay: Antiproliferative activity against human PC-3 cells assessed as cell growth inhibition at 10 uM incubated for 48 hrs by sulforhodamine B assay relative to control; assay type: functional; summary of the method: as §2
[40] = n-Octanol/phosphate buffer partition coefficient, logP of the compound at pH 7.4 incubated for 85 mins by shake-flask method; assay type: physicochemical
Summary of the method: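 Octanol–water partition by shake-flask: n-octanol with 0.15 M phosphate buffer pH 7.4 at 10:1 volumes. Buffer-phase absorbance read before mixing, then shaken 50 min and centrifuged at 2500 rpm for 35 min. Buffer absorbance read again; P = (Ai−Af)/Af × Vw/Vo.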

[41] = tested on: NCI-H23; assay: Antiproliferative activity against human NCI-H23 cells assessed as cell growth inhibition at 10 uM incubated for 48 hrs by sulforhodamine B assay relative to control; assay type: functional; summary of the method: as §2

Compound: CC(=O)c1ccc(-c2cn3ccnc3c(-c3ccc4ncn(C5CCCCC5)c4c3)n2)cc1
- inhibition at 10 µM [1]: 18.8%
- inhibition at 10 µM [2]: 3.01%
- inhibition at 10 µM [3]: 0.58%
- inhibition at 10 µM [4]: 9.2%
- inhibition at 10 µM [5]: 6.33%
- inhibition at 10 µM [6]: 25%
- inhibition at 10 µM [7]: 4.32%
- inhibition at 10 µM [8]: 6.34%
- inhibition at 10 µM [9]: 19.1%
- inhibition at 10 µM [10]: 23.1%
- inhibition at 10 µM [11]: 11.7%
- inhibition at 10 µM [12]: 24.8%
- inhibition at 10 µM [13]: 2.65%
- inhibition at 10 µM [14]: 0.73%
- inhibition at 10 µM [15]: 7.41%
- inhibition at 10 µM [16]: 3.43%
- inhibition at 10 µM [17]: 4.17%
- inhibition at 10 µM [18]: 10.4%
- inhibition at 10 µM [19]: 3.96%
- inhibition at 10 µM [20]: 3.02%
- inhibition at 10 µM [21]: 18.5%
- inhibition at 10 µM [22]: 14.5%
- inhibition at 10 µM [23]: 1.1%
- inhibition at 10 µM [24]: 5.01%
- inhibition at 10 µM [25]: 2.82%
- inhibition at 10 µM [26]: 23.6%
- inhibition at 10 µM [27]: 4.68%
- inhibition at 10 µM [28]: 7.12%
- inhibition at 10 µM [29]: 12%
- inhibition at 10 µM [30]: 7.65%
- inhibition at 10 µM [31]: 20.8%
- inhibition at 10 µM [32]: 54.4%
- inhibition at 10 µM [33]: 1.19%
- inhibition at 10 µM [34]: 15.8%
- inhibition at 10 µM [35]: 6%
- inhibition at 10 µM [36]: 6.38%
- inhibition at 10 µM [37]: 9.6%
- inhibition at 10 µM [38]: 14.3%
- inhibition at 10 µM [39]: 17.9%
- logD at 1.417 h [40]: 2.06
- inhibition at 10 µM [41]: 8.6%
